Measured values published in ChEMBL document CHEMBL4368943 (J Med Chem, 2019).
Active and inactive are the calls of the source. The calls are words filed in the database; no cut-off is given here.

What was measured:
[1] = target: T1, von Hippel-Lindau disease tumor suppressor/Estrogen receptor/Cullin-2 (Homo sapiens, UniProt P03372+P40337+Q13617); experiment: Protac activity against VHL/cullin2/ERalpha in human MCF7 cells assessed as ERalpha degradation by measuring reduction in ER protein level pre-treated with raloxifene for 2 hrs followed by compound exposure at 30 nM for 4 hrs by Western blot analysis; format: cell-based
Target sequence in this assay (P03372 whole entry, looked up): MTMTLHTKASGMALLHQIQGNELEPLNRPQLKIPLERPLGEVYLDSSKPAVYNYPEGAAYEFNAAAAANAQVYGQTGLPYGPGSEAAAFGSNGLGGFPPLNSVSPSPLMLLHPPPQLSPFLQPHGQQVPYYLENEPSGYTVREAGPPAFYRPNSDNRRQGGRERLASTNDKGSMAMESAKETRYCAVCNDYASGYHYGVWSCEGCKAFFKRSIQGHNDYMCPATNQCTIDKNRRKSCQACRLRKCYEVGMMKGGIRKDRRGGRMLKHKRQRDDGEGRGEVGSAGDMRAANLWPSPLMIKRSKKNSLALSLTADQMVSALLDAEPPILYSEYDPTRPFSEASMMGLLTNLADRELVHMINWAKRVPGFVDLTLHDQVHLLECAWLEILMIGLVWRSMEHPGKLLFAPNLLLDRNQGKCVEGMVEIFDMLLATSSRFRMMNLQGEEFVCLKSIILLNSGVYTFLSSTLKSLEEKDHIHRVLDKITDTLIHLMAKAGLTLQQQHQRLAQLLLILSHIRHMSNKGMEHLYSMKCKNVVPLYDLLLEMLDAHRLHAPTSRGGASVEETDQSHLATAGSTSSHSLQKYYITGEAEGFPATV
Target sequence in this assay (P40337 whole entry, looked up): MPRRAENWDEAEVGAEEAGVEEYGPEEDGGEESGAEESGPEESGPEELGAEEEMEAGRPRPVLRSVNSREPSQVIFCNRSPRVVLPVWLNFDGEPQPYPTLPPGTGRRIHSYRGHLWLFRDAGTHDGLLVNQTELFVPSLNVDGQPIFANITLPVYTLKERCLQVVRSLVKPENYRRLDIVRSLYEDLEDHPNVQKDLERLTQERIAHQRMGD
Target sequence in this assay (Q13617 whole entry, looked up): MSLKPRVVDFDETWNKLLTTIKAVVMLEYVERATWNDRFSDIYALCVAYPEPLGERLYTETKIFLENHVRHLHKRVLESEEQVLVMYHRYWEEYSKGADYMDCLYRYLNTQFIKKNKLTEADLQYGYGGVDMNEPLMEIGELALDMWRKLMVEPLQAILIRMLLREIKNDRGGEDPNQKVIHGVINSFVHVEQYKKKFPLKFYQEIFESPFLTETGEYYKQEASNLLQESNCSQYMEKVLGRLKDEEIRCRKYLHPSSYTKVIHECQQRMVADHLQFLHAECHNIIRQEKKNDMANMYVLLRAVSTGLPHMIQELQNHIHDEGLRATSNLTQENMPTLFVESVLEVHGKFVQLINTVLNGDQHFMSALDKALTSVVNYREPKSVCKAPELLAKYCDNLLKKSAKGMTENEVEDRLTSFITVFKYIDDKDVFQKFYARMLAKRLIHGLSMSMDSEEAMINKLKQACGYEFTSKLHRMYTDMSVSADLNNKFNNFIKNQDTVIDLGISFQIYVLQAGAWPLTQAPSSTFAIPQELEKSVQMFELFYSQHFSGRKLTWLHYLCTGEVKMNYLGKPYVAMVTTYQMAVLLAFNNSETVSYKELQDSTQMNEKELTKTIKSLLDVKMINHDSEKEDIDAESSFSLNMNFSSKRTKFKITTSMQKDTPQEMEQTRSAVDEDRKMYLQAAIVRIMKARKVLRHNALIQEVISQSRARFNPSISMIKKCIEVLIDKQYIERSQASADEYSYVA

[2] = target: T1, von Hippel-Lindau disease tumor suppressor/Estrogen receptor/Cullin-2; experiment: Protac activity against VHL/cullin2/ERalpha in human T47D cells assessed as ERalpha degradation by measuring ER protein/GAPDH ratio at 30 nM after 4 hrs by Western blot analysis relative to control; format: cell-based
Outline: (§1)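 T47D cells (DMEM, 10% FBS, passages 3−8) exposed 4 h over a dose series. RIPA lysates, equal protein, 10% SDS-PAGE, anti-ERα Western blot. ERα band density normalized to GAPDH; DC50 derived from the quantified dose–response.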
Target sequence in this assay (P03372 whole entry, looked up): as the sequence (P03372 whole entry, looked up) above
Target sequence in this assay (P40337 whole entry, looked up): as the sequence (P40337 whole entry, looked up) above
Target sequence in this assay (Q13617 whole entry, looked up): as the sequence (Q13617 whole entry, looked up) above

[3] = target: T1, von Hippel-Lindau disease tumor suppressor/Estrogen receptor/Cullin-2; experiment: Protac activity against VHL/cullin2/ERalpha in human MCF7 cells assessed as ERalpha degradation by measuring ER protein/GADPH ratio at 1 nM after 4 hrs by Western blot analysis relative to control; format: cell-based
Outline: (§2)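 MCF-7 cells (DMEM, 10% FBS, passages 3−8) exposed 4 h. Lysed in RIPA with protease inhibitors; equal protein on 10% SDS-PAGE, PVDF, anti-ERα blot. Membranes stripped and reprobed for GAPDH. ERα/GAPDH ratio normalized to DMSO = 100; DC50 from densitometry of the dose series.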
Target sequence in this assay (P03372 whole entry, looked up): as the sequence (P03372 whole entry, looked up) above
Target sequence in this assay (P40337 whole entry, looked up): as the sequence (P40337 whole entry, looked up) above
Target sequence in this assay (Q13617 whole entry, looked up): as the sequence (Q13617 whole entry, looked up) above

[4] = target: T1, von Hippel-Lindau disease tumor suppressor/Estrogen receptor/Cullin-2; experiment: Protac activity against VHL/cullin2/ERalpha in human T47D cells assessed as ERalpha degradation by measuring ER protein/GAPDH ratio at 0.3 nM after 4 hrs by Western blot analysis relative to control; format: cell-based; outline: as §1
Target sequence in this assay (P03372 whole entry, looked up): as the sequence (P03372 whole entry, looked up) above
Target sequence in this assay (P40337 whole entry, looked up): as the sequence (P40337 whole entry, looked up) above
Target sequence in this assay (Q13617 whole entry, looked up): as the sequence (Q13617 whole entry, looked up) above

[5] = target: T1, von Hippel-Lindau disease tumor suppressor/Estrogen receptor/Cullin-2; experiment: Protac activity against VHL/cullin2/ERalpha in human T47D cells assessed as ERalpha degradation by measuring ER protein/GAPDH ratio at 1000 nM after 4 hrs by Western blot analysis relative to control; format: cell-based; outline: as §1
Target sequence in this assay (P03372 whole entry, looked up): as the sequence (P03372 whole entry, looked up) above
Target sequence in this assay (P40337 whole entry, looked up): as the sequence (P40337 whole entry, looked up) above
Target sequence in this assay (Q13617 whole entry, looked up): as the sequence (Q13617 whole entry, looked up) above

[6] = target: T1, von Hippel-Lindau disease tumor suppressor/Estrogen receptor/Cullin-2; experiment: Protac activity against VHL/cullin2/ERalpha in human T47D cells assessed as ERalpha degradation by measuring ER protein/GAPDH ratio at 0.1 nM after 4 hrs by Western blot analysis relative to control; format: cell-based; outline: as §1
Target sequence in this assay (P03372 whole entry, looked up): as the sequence (P03372 whole entry, looked up) above
Target sequence in this assay (P40337 whole entry, looked up): as the sequence (P40337 whole entry, looked up) above
Target sequence in this assay (Q13617 whole entry, looked up): as the sequence (Q13617 whole entry, looked up) above

[7] = target: T1, von Hippel-Lindau disease tumor suppressor/Estrogen receptor/Cullin-2; experiment: Protac activity against VHL/cullin2/ERalpha in human MCF7 cells assessed as ERalpha degradation by measuring ER protein/GAPDH ratio at 0.1 nM after 4 hrs by Western blot analysis relative to control; format: cell-based; outline: as §2
[8] = target: T1, von Hippel-Lindau disease tumor suppressor/Estrogen receptor/Cullin-2; experiment: Protac activity against VHL/cullin2/ERalpha in human MCF7 cells assessed as ERalpha degradation by measuring reduction in ER protein level at 30 nM after 3 hrs by Western blot analysis relative to control; format: cell-based; design: scale not given: the % may be the effect or the level left
Outline: (§3)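 Time course: cells given 30 nM degrader and harvested at time points from 1 h up to 24 h. ERα assessed by Western blot against a GAPDH loading control, with levels taken relative to DMSO.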

[9] = target: T1, von Hippel-Lindau disease tumor suppressor/Estrogen receptor/Cullin-2; experiment: Protac activity against VHL/cullin2/ERalpha in human T47D cells assessed as ERalpha degradation by measuring reduction in ER protein level at 30 nM after 1 to 24 hrs hrs by Western blot analysis relative to control; format: cell-based; outline: as §3
[10] = target: T1, von Hippel-Lindau disease tumor suppressor/Estrogen receptor/Cullin-2; experiment: Protac activity against VHL/cullin2/ERalpha in human T47D cells assessed as ERalpha degradation after 4 hrs by Western blot analysis; format: cell-based; outline: as §1
Target sequence in this assay (P03372 whole entry): as the sequence (P03372 whole entry, looked up) above
Target sequence in this assay (P40337 whole entry): as the sequence (P40337 whole entry, looked up) above
Target sequence in this assay (Q13617 whole entry): as the sequence (Q13617 whole entry, looked up) above

[11] = target: T1, von Hippel-Lindau disease tumor suppressor/Estrogen receptor/Cullin-2; experiment: Protac activity against VHL/cullin2/ERalpha in human T47D cells assessed as ERalpha degradation by measuring ER protein/GAPDH ratio at 1 nM after 4 hrs by Western blot analysis relative to control; format: cell-based; outline: as §1
[12] = target: T1, von Hippel-Lindau disease tumor suppressor/Estrogen receptor/Cullin-2; experiment: Protac activity against VHL/cullin2/ERalpha in human T47D cells assessed as ERalpha degradation by measuring ER protein/GAPDH ratio at 10 nM after 4 hrs by Western blot analysis relative to control; format: cell-based; outline: as §1
[13] = target: T1, von Hippel-Lindau disease tumor suppressor/Estrogen receptor/Cullin-2; experiment: Protac activity against VHL/cullin2/ERalpha in human MCF7 cells assessed as ERalpha degradation by measuring ER protein/GAPDH ratio at 30 nM after 4 hrs by Western blot analysis relative to control; format: cell-based; outline: as §2
[14] = target: T1, von Hippel-Lindau disease tumor suppressor/Estrogen receptor/Cullin-2; experiment: Protac activity against VHL/cullin2/ERalpha in human MCF7 cells assessed as ERalpha degradation by measuring ER protein/GAPDH ratio at 5 nM after 4 hrs by Western blot analysis relative to control; format: cell-based; outline: as §2
[15] = target: T1, von Hippel-Lindau disease tumor suppressor/Estrogen receptor/Cullin-2; experiment: Protac activity against VHL/cullin2/ERalpha in human MCF7 cells assessed as ERalpha degradation by measuring ER protein/GAPDH ratio at 0.03 nM after 4 hrs by Western blot analysis relative to control; format: cell-based; outline: as §2
[16] = target: T1, von Hippel-Lindau disease tumor suppressor/Estrogen receptor/Cullin-2; experiment: Protac activity against VHL/cullin2/ERalpha in human MCF7 cells assessed as ERalpha degradation by measuring ER protein/GADPH ratio at 1000 nM after 4 hrs by Western blot analysis relative to control; format: cell-based; outline: as §2
[17] = tested on: MCF7; experiment: Inhibition of cell growth in human MCF7 cells after 4 days by wst-8-based colorimetric analysis; format: functional; conditions: MCF7, 96 h
Outline: (§4)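 Cells seeded at 1500/well overnight, then exposed to graded compound doses for 4 days. Growth read by colorimetric WST-8 assay. GI50 from fitted curves. MCF-7 cells were kept in DMEM, 10% FBS, passages 3−8; human mammary epithelial cells were run the same way.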

[18] = target: T1, von Hippel-Lindau disease tumor suppressor/Estrogen receptor/Cullin-2; experiment: Protac activity against VHL/cullin2/ERalpha in human T47D cells assessed as ERalpha degradation by measuring ER protein/GAPDH ratio at 300 nM after 4 hrs by Western blot analysis relative to control; format: cell-based; outline: as §1
[19] = tested on: MDA-MB-231; experiment: Inhibition of cell growth in human MDA-MB-231 cells at 10^-13 to 10^-5 M after 4 days by wst-8-based colorimetric analysis; format: functional
[20] = target: T1, von Hippel-Lindau disease tumor suppressor/Estrogen receptor/Cullin-2; experiment: Protac activity against VHL/cullin2/ERalpha in human T47D cells assessed as ERalpha degradation by measuring ER protein/GAPDH ratio at 100 nM after 4 hrs by Western blot analysis relative to control; format: cell-based; outline: as §1
[21] = target: T1, von Hippel-Lindau disease tumor suppressor/Estrogen receptor/Cullin-2; experiment: Protac activity against VHL/cullin2/ERalpha in human T47D cells assessed as ERalpha degradation by measuring ER protein/GAPDH ratio at 0.6 nM after 4 hrs by Western blot analysis relative to control; format: cell-based; outline: as §1
[22] = target: T1, von Hippel-Lindau disease tumor suppressor/Estrogen receptor/Cullin-2; experiment: Protac activity against VHL/cullin2/ERalpha in human MCF7 cells assessed as ERalpha degradation by measuring ER protein/GADPH ratio at 10 nM after 4 hrs by Western blot analysis relative to control; format: cell-based; outline: as §2
[23] = target: T1, von Hippel-Lindau disease tumor suppressor/Estrogen receptor/Cullin-2; experiment: Protac activity against VHL/cullin2/ERalpha in human MCF7 cells assessed as ERalpha degradation by measuring reduction in ER protein level at 30 nM after 1 hr by Western blot analysis relative to control; format: cell-based; design: scale not given: the % may be the effect or the level left; outline: as §3
[24] = Inhibition of cell growth in primary human mammary epithelial cells at 10^-13 to 10^-6 M after 4 days by wst-8-based colorimetric analysis; conditions: 96 h; outline: as §4
[25] = target: T1, von Hippel-Lindau disease tumor suppressor/Estrogen receptor/Cullin-2; experiment: Protac activity against VHL/cullin2/ERalpha in human MCF7 cells assessed as ERalpha degradation by measuring ER protein/GAPDH ratio at 0.6 nM after 4 hrs by Western blot analysis relative to control; format: cell-based; outline: as §2
[26] = target: T1, von Hippel-Lindau disease tumor suppressor/Estrogen receptor/Cullin-2; experiment: Protac activity against VHL/cullin2/ERalpha in human T47D cells assessed as ERalpha degradation by measuring ER protein/GAPDH ratio at 5 nM after 4 hrs by Western blot analysis relative to control; format: cell-based; outline: as §1
[27] = target: T1, von Hippel-Lindau disease tumor suppressor/Estrogen receptor/Cullin-2; experiment: Protac activity against VHL/cullin2/ERalpha in human MCF7 cells assessed as ERalpha degradation by measuring ER protein/GAPDH ratio at 0.3 nM after 4 hrs by Western blot analysis relative to control; format: cell-based; outline: as §2
[28] = tested on: MCF7; experiment: Inhibition of cell growth in human MCF7 cells after 4 days by wst-8-based colorimetric analysis relative to control; format: functional; outline: as §4
[29] = target: T1, von Hippel-Lindau disease tumor suppressor/Estrogen receptor/Cullin-2; experiment: Protac activity against VHL/cullin2/ERalpha in human MCF7 cells assessed as ERalpha degradation by measuring ER protein/GADPH ratio at 100 nM after 4 hrs by Western blot analysis relative to control; format: cell-based; outline: as §2
[30] = target: T1, von Hippel-Lindau disease tumor suppressor/Estrogen receptor/Cullin-2; experiment: Protac activity against VHL/cullin2/ERalpha in human T47D cells assessed as ERalpha degradation by measuring ER protein/GAPDH ratio at 0.03 nM after 4 hrs by Western blot analysis relative to control; format: cell-based; outline: as §1
[31] = target: T1, von Hippel-Lindau disease tumor suppressor/Estrogen receptor/Cullin-2; experiment: Protac activity against VHL/cullin2/ERalpha in human MCF7 cells assessed as ERalpha degradation after 4 hrs by Western blot analysis; format: cell-based; outline: as §2
Target sequence in this assay (P03372 whole entry): as the sequence (P03372 whole entry, looked up) above
Target sequence in this assay (P40337 whole entry): as the sequence (P40337 whole entry, looked up) above
Target sequence in this assay (Q13617 whole entry): as the sequence (Q13617 whole entry, looked up) above

[32] = target: T1, von Hippel-Lindau disease tumor suppressor/Estrogen receptor/Cullin-2; experiment: Protac activity against VHL/cullin2/ERalpha in human T47D cells assessed as ERalpha degradation by measuring reduction in ER protein level at 30 nM after 1 to 3 hrs by Western blot analysis relative to control; format: cell-based; outline: as §3
[33] = tested on: MCF7; experiment: Antiproliferative activity against human MCF7 cells at 10 to 300 nM after 5 days by crystal violet staining based assay; format: functional, cell-based
Outline: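 MCF-7 cells in DMEM with 10% FBS and penicillin/streptomycin, passages 3−8, exposed to compounds at 10, 100 and 300 nM for 5 days, then fixed and stained with crystal violet.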

[34] = target: T1, von Hippel-Lindau disease tumor suppressor/Estrogen receptor/Cullin-2; experiment: Protac activity against VHL/cullin2/ERalpha in human MCF7 cells assessed as ERalpha degradation by measuring ER protein/GAPDH ratio at 300 nM after 4 hrs by Western blot analysis relative to control; format: cell-based; outline: as §2
[35] = target: T1, von Hippel-Lindau disease tumor suppressor/Estrogen receptor/Cullin-2; experiment: Protac activity against VHL/cullin2/ERalpha in human MCF7 cells assessed as ERalpha degradation by measuring reduction in ER protein level pre-treated with carfilzomib for 2 hrs followed by compound exposure at 30 nM for 4 hrs by Western blot analysis; format: cell-based
[36] = Binding affinity to His-TEV-tagged VHL (54 to 213 residues) (unknown origin)/Elongin B (1 to 118 residues)/Elongin C (1 to 96 residues) expressed in Escherichia coli BL21(DE3) by FP assay; design: species or system Homo sapiens
Outline: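 Competitive FP. Tracer is a fluorescent VHL ligand (Kd 2.3 nM). VHL–ElonginB/C complex and tracer each at 5 nM final, preincubated. Compound in DMSO (5 µL into 95 µL) for 60 min at room temperature with shaking. Ex 485/em 530 nm. IC50 by nonlinear regression; Ki from probe KD and protein/probe concentrations. Duplicate, three independent experiments.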

CC(C)C[C@H](NC(=O)[C@H](CCc1ccccc1)NC(=O)CN1CCOCC1)C(=O)N[C@@H](Cc1ccccc1)C(=O)N[C@@H](CC(C)C)C(=O)[C@@]1(C)CO1
Activity [1]: inactive

CCN(CCCCCOCC(=O)N[C@H](C(=O)N1C[C@H](O)C[C@H]1C(=O)N[C@@H](C)c1ccc(-c2scnc2C)cc1)C(C)(C)C)CCOc1ccc(C(=O)c2c(-c3ccc(O)cc3)sc3cc(O)ccc23)cc1
Ratio [2]: 2 | Ratio [3]: 8 | Ratio [4]: 62 | Ratio [5]: 25 | Ratio [6]: 73 | Ratio [7]: 76 | Activity [8]: 100% | Activity [9]: Active | DC50 [10]: 0.43 nM | Ratio [11]: 33 | Ratio [12]: 3 | Ratio [13]: 0.3 | Ratio [14]: 0.3 | Ratio [15]: 84 | Ratio [16]: 13 | GI50 [17]: 0.77 nM | Ratio [18]: 6 | growth inhibition (GI) [19]: inactive | Ratio [20]: 4 | Ratio [21]: 58 | Ratio [22]: 0.3 | Activity [23]: > 80% | Activity [24]: Non-Toxic | Ratio [25]: 12 | Ratio [26]: 4 | Ratio [27]: 28 | Imax [28]: 57.5% | Ratio [29]: 0.3 | Ratio [30]: 84 | DC50 [31]: 0.17 nM | Activity [32]: Active | Activity [1]: inactive | Activity [33]: Active | Ratio [34]: 0.3 | Activity [35]: inactive

CC(=O)N[C@H](C(=O)N1C[C@H](O)C[C@H]1C(=O)N[C@@H](C)c1ccc(C(C)C)cc1)C(C)(C)C
IC50 [36]: 41000 nM

CC(=O)N[C@H](C(=O)N1C[C@H](O)C[C@H]1C(=O)N[C@@H](C)c1ccc(C(C)(C)C)cc1)C(C)(C)C
IC50 [36]: 58900 nM
